Measurements of several laboratories.
Each line is one published result; the experiments were not run side by side.
Cell line: HepG2
Observed: cell growth or viability

Cc1cc(Nc2ccc(S(F)(F)(F)(F)F)cc2)n2ccnc2n1
CC50: > 50 µM

COc1ccc(NC(=O)N2CCCCN3[C@H](CN(C)S(C)(=O)=O)[C@H](c4ccc(C#Cc5ccccc5)cc4)[C@@H]3C2)cc1
CC50: > 40 µM

C[C@@H]1[C@H](O)[C@@H](C)/C=C/C=C/C=C/C=C/C=C/C=C/C=C/[C@H](O[C@@H]2O[C@H](C)[C@@H](O)[C@H](N)[C@@H]2O)C[C@@H]2O[C@](O)(C[C@@H](O)C[C@@H](O)[C@H](O)CC[C@@H](O)C[C@@H](O)CC(=O)O[C@H]1C)C[C@H](O)[C@H]2C(=O)O
CC50 (MTS; 24 h): 4.6 µM

N=C(N)NCc1ccc(NC(=O)c2ccc(C(=O)Nc3ccc(C4=CCN(C(=N)N)CC4)nn3)cc2)cc1
CC50 (MTS; 24 h): 326 µM

O=C(c1ccc(Nc2ncc(Cl)c(-c3ccc(Cl)s3)n2)cc1)N1CCC(N2CCCC2)CC1
CC50 (44 h): 5.1 µM

CCOC(=O)c1cn(CC(c2cn(C)c3ccc(C)cc23)c2cn(C)c3ccc(C)cc23)c(C)c1C(=O)OC
CC50 (MTS; 24 h): > 20 µM

COc1ccc(NC(=O)N2CCCCN3[C@H](COCCC(=O)O)[C@H](c4ccc(C#Cc5ccccc5)cc4)[C@@H]3C2)cc1
CC50: > 40 µM

CCOC(=O)c1c(C)ncn1CC(c1cn(C)c2ccc([N+](=O)[O-])cc12)c1cn(C)c2ccc([N+](=O)[O-])cc12
CC50 (MTS; 24 h): > 20 µM

COc1cc(/C=C/C(=O)CC(=O)/C=C/c2ccc(O)c(OC)c2)ccc1O
CC50 (MTT; 24 h): ~42 µM

N=C(N)NCc1ccc(NC(=O)c2ccc(C(=O)Nc3ccc(C4=CCN(C(=N)N)CC4)cc3)cn2)cc1
CC50 (MTS; 24 h): 739 µM

O=C(NCCCN1CCOCC1)c1ccc(Nc2ncc(Cl)c(-c3ccc(Cl)s3)n2)cc1
CC50 (44 h): 4.9 µM

CC(=O)Nc1ccc(O)cc1
CC50 (ATP luminescence): > 1000 µM

COC(=O)c1c(C)ncn1CC(c1c[nH]c2ccccc12)c1c[nH]c2ccccc12
CC50 (MTS; 24 h): > 20 µM

N=C(N)N1CC=C(c2coc(C(=O)Nc3ccc(C4=CCN(C(=N)N)CC4)c(F)c3)c2)CC1
CC50 (MTS; 24 h): 129 µM

CCc1ncn(CC(c2c[nH]c3ccc(C)cc23)c2c[nH]c3ccc(C)cc23)c1C(=O)OC
CC50 (MTS; 24 h): > 20 µM

O=[N+]([O-])c1ccc(-c2nc3cccc(O)c3[nH]2)o1
CC50 (resazurin; 72 h): 37 µM
